The record followed here is ChEMBL document CHEMBL1156382, “New steroidal alkaloids from an undescribed sponge of the genus Corticium” (2001).

Structures are written as SMILES. Converted amounts (≈) assume the structure as drawn. The source made the active and inactive calls. The calls are words filed in the database; no cut-off is given here.

Experiment [1] relates to K562. The experiment in a line: Cytotoxicity against human K562 cells. It counts as functional. Particulars: read-out: LC50 (the source's name).
The subject of experiment [2] is Nucleic Acid. In words: Induction of Escherichia coli double stranded DNA cleavage at 10 ug/20 mL by gel electrophoresis. Type of experiment: nucleic-acid assay. The gist of the method:
(§1)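 Nucleic acids (double-stranded DNA and 16S rRNA) were isolated from E. coli and exposed to compound at 10 µg/20 mL; cleavage was scored by gel electrophoresis.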

In experiment [3] the test system is Candida albicans. In words: Antifungal activity against Candida albicans at 25 ug/disk by paper disk method. It counts as functional. Particulars: read-out: IZ. In a few lines: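 Paper disk diffusion against Candida albicans with 25 µg loaded per disk; read-out is the diameter of the clear zone of inhibition, in mm.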
Experiment [4] relates to Nucleic Acid. The experiment in a line: Induction of Escherichia coli 16S rRNA cleavage at 10 ug/20 mL by gel electrophoresis. Type of experiment: nucleic-acid assay. The gist of the method: as §1

As to `CC(C)=C1CCN=C1C[C@@H](C)[C@H]1CC[C@H]2C3=CC[C@H]4[C@@H](O)[C@@H](N(C)C)CC[C@]4(C)[C@H]3CC[C@]12C` [LOKYSTEROLAMINE A], the CC50 in experiment [1] was determined as 0.9 µg/mL (≈ 1.93 µM). Further, the result in experiment [2] and in experiment [4] was inactive. Also, the zone of inhibition at 25 µg/disc in experiment [3] is 9 mm.
Regarding `CC(C)=C1CC[N+]([O-])=C1C[C@@H](C)[C@H]1CC[C@H]2C3=CC[C@H]4[C@@H](O)[C@@H](N(C)C)CC[C@]4(C)[C@H]3CC[C@]12C` [PLAKINAMINE E], the CC50 in experiment [1] was found to be 0.2 µg/mL (≈ 0.414 µM). For the same molecule, the outcome in experiment [2] and in experiment [4] was Active. In addition, the zone of inhibition at 25 µg/disc in experiment [3] came to 12 mm.
As to `CC(C)=C1CCN=C1C[C@@H](C)[C@H]1CC[C@H]2C3=CC[C@H]4C(=O)[C@@H](N(C)C)CC[C@]4(C)[C@H]3CC[C@]12C` [PLAKINAMINE F], the CC50 in experiment [1] is 1.3 µg/mL (≈ 2.8 µM). The outcome in experiment [2] and in experiment [4] was inactive. Moreover, the zone of inhibition at 25 µg/disc in experiment [3] was 8 mm.
